The values that follow come from ChEMBL document CHEMBL3421551, “Puupehenol, a potent antioxidant antimicrobial meroterpenoid from a Hawaiian deep-water Dactylospongia sp. sponge” (J Nat Prod, 2015).

The structures appear in SMILES notation. The source made the active and inactive calls. No cut-off for these calls is given here.

One data set deals with Staphylococcus aureus. Put plainly: Antimicrobial activity against Staphylococcus aureus at 10 ug/disc by disc diffusion assay. The data set is classed as functional. To be noted: read-out: IZ. (In general: Agar diffusion results depend on both activity and mobility in agar.)
A further data set deals with Bacillus cereus. Kind of data set: Antimicrobial activity against Bacillus cereus at 10 ug/disc by disc diffusion assay. It is filed as functional. To be noted: read-out: IZ.
In the next data set the test system is Escherichia coli. Put plainly: Antimicrobial activity against Escherichia coli at 10 ug/disc by disc diffusion assay. It is filed as functional. To be noted: for zone of inhibition at 10 µg/disc: read-out: IZ. In a few lines:
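Disc diffusion assay, tested alongside S. aureus, B. cereus and P. aeruginosa. Discs loaded at 10 μg each, with a methanol disc as the negative control.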

The nature of data set [1]: Antioxidant activity assessed as ferric reducing antioxidant power at 1 mg/ml by FRAP assay. It is filed as physicochemical. A digest of the protocol:
(§1)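 Working reagent was 300 mM acetate buffer (pH 3.6), 10 mM TPTZ in 40 mM HCl and 20 mM FeCl3·6H2O mixed 10:1:1 and warmed to 37 °C. A blank read at 595 nm was taken, then sample was added. After 8 min at room temperature, absorbance was read at 595 nm, in triplicate. FRAP values (μM) came from an FeSO4 standard curve (50–1000 μM) run on each plate.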

The subject of a further data set is Pseudomonas aeruginosa. Kind of data set: Antimicrobial activity against Pseudomonas aeruginosa at 10 ug/disc by disc diffusion assay. The data set is classed as functional, organism-based.
A short description of data set [2]: Antioxidant activity assessed as ferric reducing antioxidant power at 0.1 mg/ml by FRAP assay. The data set is classed as physicochemical. A digest of the protocol:
as §1

As to `CC1(C)CCC[C@]2(C)[C@H]3C=C4C=C(O)C(=O)C=C4O[C@@]3(C)CC[C@@H]12` [PUUPEHENONE], the zone of inhibition at 10 µg/disc is 4 mm with Staphylococcus aureus and 3 mm with Bacillus cereus. The “inhibition zone (IZ)” value in the data set with Escherichia coli and with Pseudomonas aeruginosa was “inactive” throughout. Also, in data set [1], the Activity was 2600 µM.
`CC1(C)CCC[C@]2(C)[C@H]3[C@H](O)c4cc(O)c(O)cc4O[C@@]3(C)CC[C@@H]12` (relative stereo): the zone of inhibition at 10 µg/disc in the data set on Staphylococcus aureus was 4 mm; in the data set on Bacillus cereus it was 3 mm. Further, the “inhibition zone (IZ)” value with Escherichia coli and in the data set with Pseudomonas aeruginosa was “inactive” each time. Also, the Activity in data set [1] was 2500 µM.
For `CO` [METHYL ALCOHOL], the zone of inhibition at 10 µg/disc in the data set with Staphylococcus aureus, in the data set with Bacillus cereus and in the data set on Escherichia coli was 0 mm each time. The Activity in data set [1] came out at 4.7 µM. Further, the “inhibition zone (IZ)” value with Pseudomonas aeruginosa is “inactive”.
With `O=C1O[C@H]([C@@H](O)CO)C(O)=C1O` [ASCORBIC ACID], in data set [2], the Activity turned out to be 870 µM.
As for `CC1(C)S[C@@H]2[C@H](NC(=O)[C@H](N)c3ccccc3)C(=O)N2[C@H]1C(=O)O` [AMPICILLIN], the values for the zone of inhibition at 10 µg/disc with Staphylococcus aureus, in the data set on Bacillus cereus and with Escherichia coli were 31 mm, 9 mm and 20 mm, respectively. Also, the “inhibition zone (IZ)” value in the data set with Pseudomonas aeruginosa was “inactive”.
